Screening data from PubChem BioAssay.
Rows were chosen to be rich in hits. Some 2.1% of all compounds tested hit in one or more screens of this group.
INS-1E GSIS act: GLuc luminescence reporter in INS-1E cells, primary screen for activators of glucose-dependent secretion of insulin | activation, % at 16.6 µM | AID 743287 | INS-1E GLuc reporter insulin secretion, 2-3 h | 370,000 tested, 0.61% active;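 active = lowest replicate activation of at least 40%, so every replicate reaches that level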;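 note: 0% = median of neutral control wells and 100% = median of IBMX positive control wells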
Xi reactivation: X-chromosome reactivation activator; XiGFP mouse fibroblasts, % GFP-positive cells imaging, 3 d; cells co-treated with 5-aza-dC sensitizer; scaled so ellipticine positive control = 100%; activation, % at 7.58 µM; 360,000 tested, 0.055% active;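 active = mean normalized replicate activation at least 10% and every replicate at or above 10%; inconclusive = only one of the two criteria met; inactive = mean below 10% and not all replicates reach 10%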;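 note: 0% = median of on-plate neutral control wells and 100% = ellipticine 6 µM median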
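assay system = SV40-immortalized XiGFP fibroblast cells, line 68-5-11 | buffer or medium = DMEM plus 5-aza-dC sensitizer | doses = single-point pinned compound dosing | times = 3-day compound exposure, then 15 min fixation at room temperature | benchmarks = positive control ellipticine, 6 µM final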
MLL AF4-AF9 inh: inhibitors of human MLL-AF4/AF9 interaction; AlphaScreen, biotin-AF4 peptide binding to FLAG-AF9; inhibition, % at 10 µM; 350,000 tested, 0.47% active;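 active = every replicate reaching a set inhibition limit, whatever the replicate mean, cut at about 25% in these data; inconclusive = mean inhibition reaches that limit but some replicates miss it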;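 note: 0% = plate neutral control median and 100% = total signal loss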
Target sequence (P42568 whole entry, looked up): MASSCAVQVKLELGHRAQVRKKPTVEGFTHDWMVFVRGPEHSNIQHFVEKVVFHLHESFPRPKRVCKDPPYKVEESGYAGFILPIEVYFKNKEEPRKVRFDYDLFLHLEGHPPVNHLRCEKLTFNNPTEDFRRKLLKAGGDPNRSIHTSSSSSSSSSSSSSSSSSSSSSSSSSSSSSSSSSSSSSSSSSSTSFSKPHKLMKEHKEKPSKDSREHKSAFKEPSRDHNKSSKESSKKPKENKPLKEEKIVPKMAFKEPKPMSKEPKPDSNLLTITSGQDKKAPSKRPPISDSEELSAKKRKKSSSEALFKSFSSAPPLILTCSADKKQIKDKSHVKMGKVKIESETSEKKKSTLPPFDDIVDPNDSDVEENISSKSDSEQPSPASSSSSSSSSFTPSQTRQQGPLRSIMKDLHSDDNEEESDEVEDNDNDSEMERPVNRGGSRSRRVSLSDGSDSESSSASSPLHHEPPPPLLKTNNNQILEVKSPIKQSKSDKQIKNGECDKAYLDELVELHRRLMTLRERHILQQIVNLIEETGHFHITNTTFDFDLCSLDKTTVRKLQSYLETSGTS
PAX8 inh HTS: lowers PAX8-driven luciferase in RMG-I cells; RMG-I TPO-luciferase reporter, SteadyGlo, 24 h; inhibition, % at 12.6 µM; 360,000 tested, 1.2% active; AID 652154;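 active = mean replicate inhibition at least 60% with every replicate also reaching 60%; inconclusive = only one of the two criteria is met; inactive = mean below 60% and not all replicates reaching 60%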;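 note: luciferase light reporting Pax8 driven TPO promoter activity; plate controls were median of neutral control wells for no effect and mitoxantrone controls for full effect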
PGC1a acetyl inh: PGC1a acetylation modulation, inhibitor mode; U2OS PGC1a acetylation, AlphaScreen anti-acetyl-lysine; with virally co-expressed GCN5 acetyltransferase; 350,000 tested, 0.17% active; inhibition, % at 15.6 µM;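 active = every replicate shows inhibition of at least 40%; inconclusive = mean inhibition at least 40% but some replicate below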;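 note: 0% = neutral control wells and 100% = positive control wells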
EWS-Fli block: blocks EWS/Fli oncoprotein-driven transcription | 350,000 tested, 0.67% active | A673 NR0B1-luciferase reporter, viability-normalised | inhibition, % at 12.6 µM | AID 651661;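 active = mean inhibition of at least 50% after viability correction, with every replicate also passing that limit; inconclusive = mean reaches 50% but only one of two replicates passes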;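 note: firefly luciferase signal divided by Alamar Blue viability fluorescence both relative to DMSO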
* marks the source's active call; other numbers are inactive results; ? = inconclusive; nt = no result given.

SMILES	INS-1E GSIS act	Xi reactivation	MLL AF4-AF9 inh	PAX8 inh HTS	PGC1a acetyl inh	EWS-Fli block
C[C@H]1CN([C@@H](C)CO)S(=O)(=O)c2ccc(C#CC3CCCC3)cc2O[C@H]1CN(C)Cc1cncnc1	-28	1	nt	-11	-7	52*
Cc1ccc(S(=O)(=O)Nc2ccc3c(c2)C(=O)N([C@H](C)CO)C[C@@H](C)[C@H](CN(C)C(=O)C2CCCCC2)OCCCC[C@H](C)O3)cc1	-24	0	0	75*	1	13
COc1ccc(S(=O)(=O)Nc2ccc3c(c2)C(=O)N([C@@H](C)CO)C[C@@H](C)[C@H](CN(C)CC2CC2)O3)cc1	13	-1	-16	nt	4	5
C[C@H](CO)N1C[C@H](C)[C@@H](CN(C)Cc2ccccc2)OCCCC[C@H](C)Oc2ccc(NC(=O)Nc3ccc(C(F)(F)F)cc3)cc2C1=O	27	0	-3	95*	-10	10
O=C(Oc1c(CN2CCOCC2)cc(Cl)c2cccnc12)c1ccccc1	-10	0	3	41	4	31
S=C(NCc1ccccc1)Nc1ccc2cn[nH]c2c1	40*	0	0	8	5	-8
C[C@H]1CN([C@@H](C)CO)C(=O)Cc2cc(NC(=O)Nc3ccc4c(c3)OCO4)ccc2O[C@@H]1CN(C)Cc1ccc(-c2ccccc2)cc1	5	-1	3	78*	4	-1
CCC(CC)c1nnc(NC(=O)CCS(=O)(=O)Cc2ccccc2)s1	-7	0	21	62*	nt	8
O=c1c(C=Nc2ccc(Oc3ccccc3)cc2)c[nH]n1-c1cccc(Cl)n1	107*	nt	nt	nt	4	nt
COc1ccc(CN(C(=O)CSc2nnc(-c3c[nH]c4ccccc34)o2)c2ccc(F)cc2)cc1OC	nt	nt	nt	81*	-12	nt
C=C(C)C(=O)Oc1ccc(N=Nc2ccc(C)cc2)ccc1=O	nt	0	28*	-69	nt	1
COCC(=O)N(C)C[C@@H]1Oc2cc(C#CCC3CCCC3)ccc2S(=O)(=O)N([C@@H](C)CO)C[C@@H]1C	-3	0	6	74*	-6	3
CCOc1ccc(C(=O)NCC(=O)Nc2cc(C)ccn2)cc1OCC	44*	0	1	-15	nt	-26
O=C(C[C@@H]1C=C[C@@H](NC(=O)CC2CC2)[C@H](CO)O1)NCc1ccccc1	3	0	-4	nt	7	2
CCCC(=O)NC(c1ccccc1Cl)c1ccc2cccnc2c1O (centres undefined)	-31	0	4	86*	23	23
Cc1noc(C)c1S(=O)(=O)N(C)C[C@H]1Oc2ccc(NC(=O)Nc3ccccc3)cc2C(=O)N([C@H](C)CO)C[C@@H]1C	-28	0	nt	nt	nt	nt
C[C@@H](NC(=O)C[C@@H]1C=C[C@H](NC(=O)CN2CCOCC2)[C@H](CO)O1)c1ccccc1	1	0	0	-7	-3	8
CCCCN(C)c1c(C)nc2ccc(C(=O)N(CC)CCN(C)C)cn12	10	0	-2	82*	-1	-13
COc1cccc(-c2cc(C(=O)Nc3cccnc3)no2)c1	nt	nt	nt	-15	-29	nt
COc1ccc(-c2cnc(N)nc2-c2ccc(OC)cc2)cc1	52*	0	1	-5	1	-1
O=C(NCc1ccccc1)c1cccc(S(=O)(=O)N2CCCCC2)c1	-23	0	3	4	-8	8
CCCNC(=O)N1CC2(C1)[C@H](c1ccccc1)[C@H](CO)N2CC1CCCC1	-4	0	0	nt	-14	-1
COc1cc2ccccc2cc1C(=O)Nc1ccc2oc(=O)ccc2c1	156*	0	1	-32	17	-12
CC(C)C[C@@H](CN1CCCC1CN1C(=S)NC[C@@H]1Cc1ccc(O)cc1)N1C[C@H](Cc2ccc(O)cc2)N(CC2CCCCCC2)C1=S (some centres undefined)	-4	0	10	82*	4	22
N#Cc1cccc(-c2ccc(C3[C@@H]4CN(Cc5cocn5)C[C@H]3N4)cc2)c1 (some centres undefined)	1	0	16	14	0	-7
SMILES	INS-1E GSIS act	Xi reactivation	MLL AF4-AF9 inh	PAX8 inh HTS	PGC1a acetyl inh	EWS-Fli block
NCC[C@@H]1CC[C@H](NC(=O)C2CC2)[C@@H](CO)O1	8	0	-1	10	-6	4
Cc1noc(C)c1NC(=O)N(C)C[C@@H]1OCCCC[C@H](C)Oc2ccc(NS(C)(=O)=O)cc2C(=O)N([C@@H](C)CO)C[C@@H]1C	13	0	nt	3	0	0
C[C@@H]1CCCCO[C@@H](CN(C)Cc2ccccc2)[C@H](C)CN([C@H](C)CO)C(=O)c2cc(NC(=O)Nc3ccc4c(c3)OCO4)ccc2O1	-18	0	31*	15	-14	6
O=C(NCc1ccccc1)C(=O)Nc1cccc(C(=O)O)c1	2	0	-1	59	-6	57*
O=C(NCc1ccccc1)C1Cc2c(-c3ccc(Cl)cc3)ccnc2O1 (centres undefined)	-22	0	1	23	-69	60*
Oc1ccc(/C=N/Nc2nc(-c3ccc(Cl)cc3)cc(C(F)(F)F)n2)cc1	nt	0	17	6	64*	6
COc1ccc(C#Cc2ccc3c(c2)O[C@@H](CN(C)C(=O)c2ccccn2)[C@H](C)CN([C@@H](C)CO)S3(=O)=O)cc1	-17	0	-8	65*	0	3
